Laboratory results from ChEMBL document CHEMBL3124858, “Drug design targeting protein-protein interactions (PPIs) using multiple ligand simultaneous docking (MLSD) and drug repositioning: discovery of raloxifene and bazedoxifene as novel inhibitors of IL-6/GP130 interface” (J Med Chem, 2014).
The source made the active and inactive calls. No cut-off for these calls is given here.

How the values were obtained:
[1] = target: LIFR/GP130 (Homo sapiens) (UniProt P40189+P42702); experiment: Inhibition of LIFR/GP130 interaction in human PANC-1 cells assessed as inhibition of LIF-induced STAT3 phosphorylation at Y705 at 25 uM after 24 hrs by Western blot analysis; type: cell-based
Chain of LIFR/GP130 (Homo sapiens) (P42702 whole entry, looked up, one chain of several): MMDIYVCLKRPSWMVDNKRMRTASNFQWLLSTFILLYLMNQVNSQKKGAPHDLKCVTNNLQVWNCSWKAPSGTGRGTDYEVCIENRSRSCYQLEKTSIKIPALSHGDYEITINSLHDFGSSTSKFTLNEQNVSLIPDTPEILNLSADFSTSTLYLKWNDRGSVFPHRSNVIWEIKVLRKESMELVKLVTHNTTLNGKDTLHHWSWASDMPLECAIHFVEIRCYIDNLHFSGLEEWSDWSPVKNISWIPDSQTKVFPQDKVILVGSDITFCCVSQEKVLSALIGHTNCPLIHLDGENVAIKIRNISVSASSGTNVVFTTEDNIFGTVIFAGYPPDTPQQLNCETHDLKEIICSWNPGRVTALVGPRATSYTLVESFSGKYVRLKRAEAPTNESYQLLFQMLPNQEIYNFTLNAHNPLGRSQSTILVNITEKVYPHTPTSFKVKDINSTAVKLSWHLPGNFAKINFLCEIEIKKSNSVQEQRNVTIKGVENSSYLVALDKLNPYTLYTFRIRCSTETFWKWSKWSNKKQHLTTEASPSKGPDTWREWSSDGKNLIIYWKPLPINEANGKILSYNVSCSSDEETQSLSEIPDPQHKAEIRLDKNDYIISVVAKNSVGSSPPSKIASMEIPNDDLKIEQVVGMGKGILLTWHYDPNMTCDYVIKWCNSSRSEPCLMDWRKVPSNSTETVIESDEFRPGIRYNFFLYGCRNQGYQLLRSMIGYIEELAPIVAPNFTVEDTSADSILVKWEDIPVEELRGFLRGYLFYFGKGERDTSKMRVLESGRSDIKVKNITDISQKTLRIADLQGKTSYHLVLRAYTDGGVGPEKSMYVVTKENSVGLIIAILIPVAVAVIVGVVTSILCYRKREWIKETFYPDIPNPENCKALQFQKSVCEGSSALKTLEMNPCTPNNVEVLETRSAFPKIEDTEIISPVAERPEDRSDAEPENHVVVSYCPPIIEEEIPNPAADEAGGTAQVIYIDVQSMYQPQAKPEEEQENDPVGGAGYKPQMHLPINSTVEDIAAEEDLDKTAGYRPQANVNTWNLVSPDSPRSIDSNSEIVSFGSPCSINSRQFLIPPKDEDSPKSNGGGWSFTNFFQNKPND

[2] = tested on: PANC-1; experiment: Inhibition of IFN-gamma receptor/GP130 interaction in human PANC-1 cells assessed as inhibition of IFN-gamma-induced STAT1 phosphorylation at Y701 at 25 uM […] measured after 24 hrs by Western blot analysis; type: cell-based
How it was run: (§1)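 PANC-1 cells (GP130+, ER−) in DMEM/10% FBS, stimulated with 50 ng/ml IL-6 or IFN-γ for 30 min before compound (10-50µM range), then 24 h at 60-80% confluence with 10% FBS. Whole-cell extracts made in RIPA with protease inhibitors. Blotted for pSTAT3 (Tyr705), STAT3, pSTAT1 (Tyr701), STAT1 and GAPDH, with chemiluminescent detection.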

[3] = target: T1, IL6Ralpha/GP130 (Homo sapiens) (UniProt P08887+P40189); experiment: Inhibition of IL-6Ralpha/GP130 interaction in human PANC-1 cells assessed as inhibition of IL-6-induced STAT3 phosphorylation at Y705 at 25 uM […] measured after 24 hrs by Western blot analysis; type: cell-based; how it was run: as §1
T1 sequence (P08887 whole entry, looked up, one chain of several): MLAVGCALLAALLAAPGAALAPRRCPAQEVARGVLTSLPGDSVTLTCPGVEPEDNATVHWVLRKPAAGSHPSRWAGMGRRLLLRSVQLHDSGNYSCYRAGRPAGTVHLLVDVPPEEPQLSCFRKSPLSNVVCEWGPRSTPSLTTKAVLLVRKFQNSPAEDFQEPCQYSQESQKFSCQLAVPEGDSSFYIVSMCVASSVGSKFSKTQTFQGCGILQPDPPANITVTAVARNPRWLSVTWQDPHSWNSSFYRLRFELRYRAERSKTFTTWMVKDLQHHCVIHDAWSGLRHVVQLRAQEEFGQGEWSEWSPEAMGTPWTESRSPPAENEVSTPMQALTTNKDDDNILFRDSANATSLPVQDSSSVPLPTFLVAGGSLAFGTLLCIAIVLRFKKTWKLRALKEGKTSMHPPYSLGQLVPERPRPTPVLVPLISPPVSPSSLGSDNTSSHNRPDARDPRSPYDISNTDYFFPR

[4] = target: T1, IL6Ralpha/GP130 (Homo sapiens); experiment: Inhibition of IL-6Ralpha/GP130 interaction in ER-negative human SUM159 cells overexpressing IL-6 assessed as inhibition of constitutive STAT3 phosphorylation at Y705 at 10 to 30 uM after 24 hrs by Western blot analysis; type: cell-based
How it was run: (§2)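 Constitutive STAT3 activity in SUM159 (ER negative) cells grown in DMEM/10% FBS. Compound (10-50µM) or DMSO added at 60-80% confluence with 10% FBS for 24 h. RIPA whole-cell lysates run on SDS-PAGE and immunoblotted overnight at 4 °C for pSTAT3 (Tyr705), STAT3 and GAPDH. Detection by chemiluminescence.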

[5] = Cytotoxicity against ER-negative human SUM159 cells assessed as cell viability after 72 hrs by MTT assay in presence of IL-6; type: functional, cell-based; conditions: SUM-159-PT
How it was run: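 SUM159 (ER negative) seeded at 3,000 cells/well, given […] compound in triplicate with 10% FBS. Incubated 72 h at 37 °C, then MTT read-out, absorbance at 595 nm. IC50 from curve fitting.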

[6] = Cytotoxicity against human MIAPaCa2 cells assessed as cell viability; type: functional, cell-based; conditions: MIA PaCa-2
[7] = target: T2, Interleukin-6 receptor subunit beta (Homo sapiens, UniProt P40189); experiment: Binding affinity to GP130 (unknown origin) by surface plasmon resonance analysis
T2 sequence (P40189 whole entry): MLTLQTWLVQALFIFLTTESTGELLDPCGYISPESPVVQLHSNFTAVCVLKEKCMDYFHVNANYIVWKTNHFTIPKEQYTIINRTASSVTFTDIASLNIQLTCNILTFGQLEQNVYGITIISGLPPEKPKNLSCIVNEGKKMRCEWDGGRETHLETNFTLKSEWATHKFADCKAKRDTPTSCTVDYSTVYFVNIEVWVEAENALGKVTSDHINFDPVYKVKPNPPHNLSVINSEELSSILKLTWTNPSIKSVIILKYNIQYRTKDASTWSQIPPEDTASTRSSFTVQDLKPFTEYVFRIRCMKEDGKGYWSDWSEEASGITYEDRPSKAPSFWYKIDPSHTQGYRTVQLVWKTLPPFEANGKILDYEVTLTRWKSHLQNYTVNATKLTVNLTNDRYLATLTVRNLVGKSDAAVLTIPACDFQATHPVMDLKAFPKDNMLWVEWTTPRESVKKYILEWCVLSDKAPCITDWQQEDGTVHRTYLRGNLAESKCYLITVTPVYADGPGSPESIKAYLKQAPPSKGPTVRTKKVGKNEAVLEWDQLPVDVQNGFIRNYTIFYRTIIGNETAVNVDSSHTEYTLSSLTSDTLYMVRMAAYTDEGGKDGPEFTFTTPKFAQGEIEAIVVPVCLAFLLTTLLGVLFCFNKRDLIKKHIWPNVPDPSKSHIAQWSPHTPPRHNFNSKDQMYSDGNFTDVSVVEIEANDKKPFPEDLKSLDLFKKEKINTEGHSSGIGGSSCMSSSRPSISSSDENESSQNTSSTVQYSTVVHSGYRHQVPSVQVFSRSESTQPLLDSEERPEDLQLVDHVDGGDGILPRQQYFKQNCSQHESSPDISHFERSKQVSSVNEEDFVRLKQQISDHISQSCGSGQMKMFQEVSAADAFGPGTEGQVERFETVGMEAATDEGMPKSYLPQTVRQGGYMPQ

[8] = target: T1, IL6Ralpha/GP130 (Homo sapiens); experiment: Inhibition of IL-6Ralpha/GP130 interaction in ER-negative human SUM159 cells overexpressing IL-6 assessed as inhibition of constitutive STAT3 phosphorylation at Y705 at 15 to 50 uM after 24 hrs by Western blot analysis; type: cell-based; how it was run: as §2

| inhibition [1] | inhibition [3] | inhibition [4] | Kd [7] [µM] | inhibition [8] | SMILES | inhibition [2] | IC50 [5] [µM] | IC50 [6] [µM] |
| --- | --- | --- | --- | --- | --- | --- | --- | --- |
| inactive | Active | Active |  |  | Cc1c(-c2ccc(O)cc2)n(Cc2ccc(OCCN3CCCCCC3)cc2)c2ccc(O)cc12 [BAZEDOXIFENE] | inactive | 24.9 | 9.7 |
|  |  |  | 288 |  | CCCCC1=C(C)C(=O)[C@](C)(CN2c3ccccc3[C@]3(O)CCOC23)C1=O (stereo partly drawn) [MADINDOLINE A] |  | > 250 |  |
| inactive |  |  |  | Active | O=C(c1ccc(OCCN2CCCCC2)cc1)c1c(-c2ccc(O)cc2)sc2cc(O)ccc12 [RALOXIFENE] | inactive | 43.2 | 26.3 |
